Screens deposited in PubChem BioAssay by several laboratories.
Compounds with a hit are over-represented: about 1.9% of the library has one in this group of screens.
APP 5UTR inh = APP translation inhibition; SH-SY5Y APP 5'UTR-luciferase reporter, luminescence; inhibition, % at 2 µM; 0.82% of 190,000 active;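 active = inhibition above a set limit, derived from the sample mean plus 3 SD, cut at about 45% in these data; inconclusive = one replicate passes the limit while the other fails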
697 NFkB inh = inhibitors of the PMA/ionomycin-induced NF-kB reporter in 697 B cells. inhibition, % at 4 µM. 697 B-cell NF-kB luciferase reporter, 16 h. 0.33% of 330,000 active; in the data active = inhibition above about 35%
TAG inh = reduces triacylglycerol accumulation in H9c2 cells. Nile Red lipid (TAG) fluorescence; cells loaded with 200 µM oleic acid. inhibition, % at 12.5 µM. 0.66% of 230,000 active. AID 651582;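 active = pattern-corrected inhibition of lipid staining of at least 50% with the nuclear-stain viability signal not falling by more than 50%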;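 also: 0% = DMSO wells and 100% = triacsin C control wells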
Lipid droplet = hepatic lipid droplet formation modulation; 0.4% of 240,000 active; inhibition, % at 6.5 µM; AML12 mouse hepatocytes, oleate lipid droplets, BODIPY imaging; AID 1656;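 active = lipid droplet intensity inhibited by at least 50%, with more than 500 cells counted; inconclusive = wells with under 300 cells, treated as cytotoxic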
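material = mouse AML12 hepatocyte cell line, fixed after treatment | also added = 100 µM oleic acid challenge | doses = compound at 6.5 µM only | schedule = overnight exposure | technique = Image-based BODIPY and DAPI two-channel analysis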
Jurkat NFkB inh = lowers PMA/ionomycin-induced NF-kB signal in Jurkat cells; PMA/ionomycin-induced NF-kB luciferase reporter, luminescence; inhibition, % at 4 µM; 0.53% of 330,000 active; AID 435003; in the data active = inhibition above about 50%
aSyn UTR inh = MLPCN primary screen, SNCA 5' untranslated region; AID 1813; inhibition, % (tested at 7.5 µM); 0.82% of 300,000 active; alpha-synuclein 5'UTR reporter, inhibitor activity; in the data active = inhibition above about 60%; inconclusive = no clear call, values can overlap the other calls;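 also: H4 neuroglioblastoma cells stably carrying SNCA 5'UTR luciferase fusion; 0% = DMSO wells and 100% = positive control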
Hep lipid conf = hepatic lipid droplet formation inhibition, confirmed; shares compounds with Lipid droplet; AML12 mouse hepatocytes, BODIPY lipid droplet imaging; droplets induced with 100 µM oleic acid; inhibition, % at 5.2 µM; 65% of 870 active;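 active = inhibition of lipid droplet metric at least 50%, with more than 300 cells in each of four replicates; inconclusive = wells under 300 cells, flagged as toxic or low count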;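 also: plate controls were DMSO with oleic acid for no effect and 5 µM Triacsin-C for full effect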
AML12 tox img = counter-screen for cytotoxicity in AML12 mouse hepatocytes | shares compounds with Lipid droplet | DAPI nuclear morphology cytotoxicity imaging; stronger effect = higher value; cells fed 100 µM oleate overnight | z-score at 5 µM | 3% of 870 active; in the data active = z-score above about 6.3;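 also: compound exposure lasted overnight at 37 °C before fixation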
AML12 tox ATP = AML12 hepatocyte cytotoxicity, confirmed; shares compounds with Lipid droplet; AML12 mouse hepatocyte viability, ATP luminescence; cells loaded with 100 µM oleic acid; cytotoxicity, % at 50 µM; 530 tested, under 10 active; AID 463219;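 active = cytotoxicity above 50% in each of four replicates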;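 also: compound exposure lasted overnight at 37 °C before the ATP read; 0% = DMSO-treated cells and 100% = wells with no cells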
* = called active by the depositor; ? = inconclusive; / = not tested or not shown.

SMILES	APP 5UTR inh	697 NFkB inh	TAG inh	Lipid droplet	Jurkat NFkB inh	aSyn UTR inh	Hep lipid conf	AML12 tox img	AML12 tox ATP
COc1ccc(C2/C=C\CN(C(=O)Nc3ccccc3)CC(=O)N2Cc2ccc(F)cc2)cc1 (stereo unspecified)	/	13.2	4.9	-2.4	2.3	10.9	/	/	/
COc1ccc(CNC(=O)C2CCCN(C(=O)Nc3ccccc3OC)C2)cc1 (stereo unspecified)	/	8.1	/	81.1*	-1.5	6.8	98.8*	-0.726	10.1
CC(C)OC(=O)/C(=C/c1ccc2c(c1)c1ccccc1n2C)NC(=O)c1ccccc1	-4.0	-83.9	/	53.3*	-67.3	-145.9	96.4*	-0.205	-6.2
CCOc1ccc(CCNC(=O)C2(c3ccccc3)CC2)cc1OCC	/	2.0	18.9	56.4*	-25.3	-3.7	82.7*	-0.355	13.4
CCN(CC)S(=O)(=O)c1cccc(NC(=O)C(=O)c2c(-c3ccccc3)cc3ccccn23)c1	2.5	1.0	38.7	8.6	-1.3	9.6	/	/	/
Cc1ccc(N2C(=O)c3ccccc3NC2(C(=O)O)c2ccccc2)cc1Cl (stereo unspecified)	/	-72.2	/	50.4*	-68.3	-68.4	60.5	1.39	30.7
O=C(CSc1nc(-c2ccco2)cc(C(F)(F)F)n1)Nc1ccc(C(=O)N2CCOCC2)cc1	-6.3	-3.5	35.6	59.0*	10.9	-15.5	90.4*	-0.188	9.5
COc1ccc(C2(c3ccc(OC)cc3)NC(=O)N(CC(=O)Nc3cc(C)ccc3OC)C2=O)cc1	/	-4.6	28.1	86.3*	-13.8	-8.3	106.3*	-1.02	11.9
CC1(C)C2CC[C@]3(C)C(CC=C4[C@@H]5C[C@@](C)(CO)[C@@H](O)C[C@]5(C(=O)O)CC[C@]43C)[C@@]2(C)CC[C@@H]1O (stereo partly specified)	/	-2.7	/	/	9.8	-23.1	/	/	/
COc1ccc2cc(/C=N/O)c(Cl)nc2c1	-24.9	-25.5	19.6	-4.1	-2.8	-53.5	/	/	/
O=C/C=C/c1c(-c2ccccc2)cc2oc3ccccc3cc1-2	/	-26.3	/	70.2*	-4.0	-33.8	22.8	0.596	/
CCCCn1c(N)c(-c2nc3ccccc3s2)c2c([N+](=O)[O-])nn(CC)c(=O)c21	-5.2	-23.7	/	69.1*	-14.5	5.1	78.1*	-0.554	-4.8
O=C(COc1ccc(Cl)cc1)Nc1ccc2c(c1)C(=O)NC2=O	/	19.9	23.5	59.5*	1.6	0.7	4.7	0.0792	/
N=c1scc(-c2ccccc2)n1/N=C/c1ccco1	-23.3	-3.7	/	54.5*	-10.3	-220.3	25.5	-0.56	/
COc1ccc(NC(=O)C2Cc3c(-c4cccc(F)c4)ccnc3O2)cc1OC (stereo unspecified)	/	/	-25.1	/	/	/	/	/	/
COc1ccc(NS(=O)(=O)c2ccc(NC(=S)NCC3CCCO3)cc2)cc1 (stereo unspecified)	/	-15.4	21.2	84.4*	0.4	-1.0	99.8*	-0.393	18.8
CCCOc1ccc(-c2csc(NC(=O)CN3C(=O)CCC3=O)n2)cc1	-7.1	14.0	34.7	94.9*	-22.0	-16.0	109.0*	-0.434	/
CCOC(=O)C(C)Sc1nc(=O)n2cccc(C)c2n1 (stereo unspecified)	-2.0	8.4	-7.8	-4.5	-14.5	-3.2	/	/	/
COc1cc2ncnc(NCc3ccc(Cl)cc3)c2cc1OC	-6.3	7.7	-2.0	50.9*	0.3	-16.6	70.2*	13.3*	/
CCCCN(C)C(=O)c1sc(=O)n(CC(=O)c2ccccc2OC)c1C	/	/	10.0	/	/	/	/	/	/
COc1ccc(NC(=O)C2(C)CCN2CCOc2ccc(C)cc2)cc1OC (stereo unspecified)	/	/	-10.7	/	/	/	/	/	/
CCN1/C(=C\C(=S)Nc2ccccc2)Sc2ccccc21	-63.2	-15.1	-64.4	-2.0	-15.4	-143.6	/	/	/
CCN(CCn1cccn1)C(=O)c1cc(COc2ccc(F)cc2Cl)on1	-23.2	11.0	5.6	55.2*	4.3	1.8	-24.5	-0.412	/
Cc1ccc(S(=O)(=O)N2c3ccccc3CC2C)cc1 (stereo unspecified)	10.2	-5.4	/	-4.2	10.4	8.5	/	/	/
COc1cc2ncnc(NCc3ccccc3Cl)c2cc1OC	11.2	7.2	1.8	52.3*	3.2	6.2	64.7*	17*	/
SMILES	APP 5UTR inh	697 NFkB inh	TAG inh	Lipid droplet	Jurkat NFkB inh	aSyn UTR inh	Hep lipid conf	AML12 tox img	AML12 tox ATP
COc1ccc([N+](=O)[O-])cc1NC(=O)C(C)OC(=O)Cn1[nH]c(=O)c2ccccc2c1=O (stereo unspecified)	/	4.8	13.5	/	12.6	3.3	/	/	/
CC(=O)NC(Cc1c[nH]c2ccccc12)C(=O)N/N=C/c1ccccc1 (stereo unspecified)	-5.1	2.4	13.3	-14.2	-11.1	8.5	/	/	/
Cc1ccc(C(C)C)c(OCc2ccc(C(=O)N/N=C/c3ccc(C(=O)O)cc3)cc2)c1	/	-3.0	-11.0	-26.1	-7.2	37.3	/	/	/
CC(C)(C)C(=O)Nc1nc2c(s1)COc1ccccc1-2	-14.4	-27.2	46.0	54.8*	-11.6	-47.9	105.7*	-0.723	0.3
CCOCc1nnc(NC(=O)C2CC(=O)N(C3CCCC3)C2)s1 (stereo unspecified)	/	-2.4	/	-10.7	11.7	10.6	/	/	/
COc1ccccc1NS(=O)(=O)c1ccc(N/N=C/c2c(C)nn(-c3ccccc3)c2N2CCCC2)c([N+](=O)[O-])c1	1.2	-29.3	/	99.9*	-5.4	50.7	114.4*	-1.05	24.9
COc1ccc(S(=O)(=O)NC(=O)C2(C)CCN2C(=O)C2(c3ccccc3)CC2)cc1 (stereo unspecified)	/	/	5.7	/	/	/	/	/	/
COc1ccc(N=C/C=C2/C=C(c3ccccc3)OC(C)(C)O2)cc1	-7.3	24.2	/	61.2*	-0.2	-18.7	-8.2	-0.0539	/
COc1ccccc1CN(C)C(=O)C(NC(=O)Cc1cccc2ccccc12)C(C)C (stereo unspecified)	/	18.4	/	45.3	-1.8	5.4	/	/	/
Cc1cn([C@H]2C[C@H](O)[C@@H](CNCc3ccc(Oc4cc(-n5cccn5)ncn4)cc3)O2)c(=O)[nH]c1=O	/	/	-7.5	/	/	/	/	/	/
CC1CN/C(=C\C(=O)c2ccccc2)C(=O)N1 (stereo unspecified)	-52.3	-94.0	3.9	/	-89.5	-110.2	/	/	/
CCCNC(=O)Cn1cccc1C(=O)c1ccccc1	-0.2	14.4	10.3	/	7.0	1.4	/	/	/
COc1ccccc1/C=C1\SC(=S)N(CCC(=O)Nc2ccc(C(=O)O)c(O)c2)C1=O	/	16.8	/	-4.7	2.0	2.9	/	/	/
CCN(CC)c1ccc(NC(=O)CN2CCN(S(=O)(=O)c3cc(Cl)ccc3OC)CC2)cc1	-1.6	-53.3	/	59.7*	-6.3	42.1	62.9*	0.61	12.3
Cc1c(C(=O)NCc2ccc(F)cc2)sc(=O)n1Cc1ccccc1F	/	/	-10.4	/	/	/	/	/	/
COc1ccc(-c2cc(C(F)(F)F)nc(SCCC(=O)NCc3ccccc3)n2)cc1	-15.2	-14.5	-7.1	61.7*	-13.4	7.8	-5.6	0.129	/
